Reference: publication PMC7439260 (ACS Omega, 2020)
Structures can show the parent of a compound that is named as a salt. Where a SMILES comes first, the peptide text is derived from it. [ ]: non-standard residue; d: D form. Hyp = O=C(O)[C@@H]1C[C@@H](O)CN1

Experiments:
thymus and spleen = assay: Thymus index and spleen index; type: in vivo, ICR mice; conditions: oral administration at doses of 300 or 450 μmol/kg b.w.; mice
How it was run: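 The same orally dosed ICR mice (300 or 450 μmol/kg b.w. peptide, saline vehicle) were weighed and sacrificed after the tail-bleeding test. Thymus and spleen were excised, washed in PBS, blotted and weighed. Indices were computed as organ weight / body weight (mg/g). Gross appearance of the organs was checked for atrophy, hyperplasia or swelling.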

bleeding time = assay: Tail bleeding assay; type: in vivo, ICR mice; conditions: mice, n = 10; for Effect on bleeding time (BT) (in words): doses of 300 and 400 μmol/kg b.w. oral; for Bleeding time (BT): 100 μmol/kg b.w. oral, tail cut 3 mm, saline 37 °C, maximum 900 s
[1] = system: human platelet aggregation; conditions: at 1 mg/mL; cited from earlier work
[2] = system: platelet aggregation induced by ADP; conditions: read-out: IC50 of antiplatelet activity induced by ADP; cited from earlier work
[3] = system: platelet aggregation induced by ADP; assay: Inhibition of ADP-induced platelet aggregation in vitro; type: cell-based, rat; conditions: data not shown
How it was run: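 Rat aortic blood was anticoagulated with sodium citrate (1:9, v/v) and spun at 50 × g for 10 min to give PRP. A further 750 × g, 10 min spin gave PPP, used to dilute PRP to 2–3 × 10^8. PRP was preincubated with buffer or peptide for 5 min at 37 °C, then ADP (0.1 mM) was added. Aggregation at 5 min was read on an aggregometer. Inhibition % was calculated versus the buffer control, and IC50 was derived by curve fitting.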

Compound: N[C@@H](CC(=O)O)C(=O)N[C@@H](CCC(=O)O)C(=O)NCC(=O)N1CCC[C@H]1C(=O)O [DEGP, Asp-Glu-Gly-Pro] (H-DEGP-OH)
- Acute toxicological effects (in words) (thymus and spleen): no acute toxicological effects
- Effect on bleeding time (BT) (in words) (bleeding time): no significant increase in BT

Compound: O=C(O)CC[C@H](NC(=O)CNC(=O)[C@@H]1C[C@@H](O)CN1)C(=O)N[C@@H](Cc1ccccc1)C(=O)NCC(=O)O [OGEFG, Hyp-Gly-Glu-Phe-Gly] (H-[Hyp]GEFG-OH)
- Acute toxicological effects (in words) (thymus and spleen): no acute toxicological effects
- Effect on bleeding time (BT) (in words) (bleeding time): no significant increase in BT

Compound: CC(=O)Oc1ccccc1C(=O)O [aspirin, Aspirin, reference compound]
- Bleeding time (BT) (bleeding time): 5.345 min

Compound: COC(=O)[C@H](c1ccccc1Cl)N1CCc2sccc2C1 [clopidogrel, clopidogrel hydrogen sulfate, reference compound]
- Bleeding time (BT) (bleeding time): > 15 min

Compound: LTFPRIVFVLG
- Inhibition of platelet aggregation [1]: 76.69%

Compound: SSGE
- IC50 [2]: 480 µM

Compound: VFPQ
- Activity against ADP-induced platelet aggregation (in words) [3]: poor activities
